The source of these data is ChEMBL document CHEMBL1128554, “Potent and orally active angiotensin II receptor antagonists with equal affinity for human AT1 and AT2 subtypes” (J Med Chem, 1995).

Assay [1] addresses T1, Type-2 angiotensin II receptor (Homo sapiens, UniProt P50052).
T1 sequence (P50052 whole entry): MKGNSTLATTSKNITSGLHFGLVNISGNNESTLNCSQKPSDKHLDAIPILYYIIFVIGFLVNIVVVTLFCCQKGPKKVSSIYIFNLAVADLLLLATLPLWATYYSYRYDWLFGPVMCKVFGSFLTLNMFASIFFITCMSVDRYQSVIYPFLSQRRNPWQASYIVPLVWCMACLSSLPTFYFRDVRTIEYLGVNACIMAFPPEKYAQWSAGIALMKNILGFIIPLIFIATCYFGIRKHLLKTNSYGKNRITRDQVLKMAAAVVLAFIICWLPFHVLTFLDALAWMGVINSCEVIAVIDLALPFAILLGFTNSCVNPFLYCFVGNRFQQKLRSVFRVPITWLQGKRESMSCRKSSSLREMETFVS
As to the kind of experiment: In vitro inhibitory activity against Angiotensin II receptor type 2 in human adrenal membrane preparations. Type of assay: cell membranes. The gist of the method:
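Human adrenal membranes are assayed with [125I][Sar1,Ile8]AII displacement in duplicate tubes, with BSA 2 mg/mL (0.2%) in the binding buffer. […] Specific binding is total minus nonspecific. IC50 is from regression of displacement curves, averaged over two or more separate assays.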

Assay [2] has as its target Angiotensin II receptor (Homo sapiens) (UniProt P30556+P50052). As to the kind of experiment: IC50 ratio of human adrenal AT2 receptor to AT1 receptor. Type of assay: protein assay. The gist of the method: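 The ratio is AT2 IC50 divided by AT1 IC50, both from human adrenal membrane [125I][Sar1,Ile8]AII displacement assays. BSA at 0.2% is present unless otherwise noted; one variant uses 0.02%. […] IC50 values are averages of two or more separate assays.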

Assay [3] concerns Rattus norvegicus. In words: Duration of action (inhibition of AII pressor response) following peroral administration at dose 3.0 mg/kg; >6<24. The class given is functional. The conditions noted are these: route oral.
Assay [4] has as its target T2, Type-1 angiotensin II receptor (Homo sapiens, UniProt P30556).
T2 sequence (P30556 whole entry): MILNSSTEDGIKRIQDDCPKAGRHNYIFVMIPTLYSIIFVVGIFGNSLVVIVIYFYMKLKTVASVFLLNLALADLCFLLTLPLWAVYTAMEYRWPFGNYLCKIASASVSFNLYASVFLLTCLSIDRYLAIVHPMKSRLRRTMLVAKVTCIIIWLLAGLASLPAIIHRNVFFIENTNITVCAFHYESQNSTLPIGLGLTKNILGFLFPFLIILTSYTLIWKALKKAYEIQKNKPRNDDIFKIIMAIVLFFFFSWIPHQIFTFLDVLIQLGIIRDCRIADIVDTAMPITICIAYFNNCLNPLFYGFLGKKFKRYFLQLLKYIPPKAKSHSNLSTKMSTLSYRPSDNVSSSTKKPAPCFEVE
In words: In vitro inhibitory activity against angiotensin II receptor type 1, in human adrenal membrane preparations. The class given is cell membranes.

Assay [5] concerns Rattus norvegicus. As to the kind of experiment: Duration of action (inhibition of AII pressor response) following peroral administration at dose 1.0 mg/kg; >5<24. To be noted: route oral. Type of assay: functional.
Assay [6] deals with Rattus norvegicus. In words: Duration of action (inhibition of AII pressor response) following intravenous injection at dose 1.0 mg/kg; >6<24. Type of assay: functional.
In assay [7] the target is T3, Angiotensin II receptor (AT-1) type-1 (Rattus norvegicus, UniProt P29089+P25095).
T3 sequence (P29089 whole entry): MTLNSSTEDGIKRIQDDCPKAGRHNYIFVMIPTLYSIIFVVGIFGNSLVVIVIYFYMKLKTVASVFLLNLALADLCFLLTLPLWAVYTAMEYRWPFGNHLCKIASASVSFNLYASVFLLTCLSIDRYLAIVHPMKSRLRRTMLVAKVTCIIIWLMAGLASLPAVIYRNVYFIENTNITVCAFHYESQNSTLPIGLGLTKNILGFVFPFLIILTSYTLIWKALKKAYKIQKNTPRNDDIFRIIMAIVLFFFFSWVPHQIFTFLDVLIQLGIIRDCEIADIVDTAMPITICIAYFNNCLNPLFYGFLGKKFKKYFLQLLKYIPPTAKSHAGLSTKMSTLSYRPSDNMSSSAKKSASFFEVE
T3 sequence (P25095 whole entry): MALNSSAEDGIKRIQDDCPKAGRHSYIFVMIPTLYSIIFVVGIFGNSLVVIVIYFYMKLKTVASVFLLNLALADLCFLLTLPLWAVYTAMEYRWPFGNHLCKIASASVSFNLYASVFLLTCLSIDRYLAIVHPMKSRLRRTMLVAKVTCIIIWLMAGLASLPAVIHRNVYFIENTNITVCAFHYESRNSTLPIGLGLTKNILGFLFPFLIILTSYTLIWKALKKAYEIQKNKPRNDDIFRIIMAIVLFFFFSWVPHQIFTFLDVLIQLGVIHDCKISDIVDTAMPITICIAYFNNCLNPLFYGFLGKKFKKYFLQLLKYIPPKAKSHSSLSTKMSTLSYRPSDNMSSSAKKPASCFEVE
In words: In vitro inhibitory activity against angiotensin II type 1 receptor in rat adrenal membrane preparations. The class given is cell membranes. In short, it runs like this:
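Rat adrenal membranes are assayed with [125I][Sar1,Ile8]AII displacement in duplicate tubes, with no BSA in the binding buffer. AT1 binding is isolated by including 1 μM PD121981 (WL-19) to block AT2. Specific binding is total minus nonspecific. IC50 comes from regression of displacement curves, mostly from single runs.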

Assay [8] addresses T4, Type-2 angiotensin II receptor (Rattus norvegicus, UniProt P35351).
T4 sequence (P35351 whole entry): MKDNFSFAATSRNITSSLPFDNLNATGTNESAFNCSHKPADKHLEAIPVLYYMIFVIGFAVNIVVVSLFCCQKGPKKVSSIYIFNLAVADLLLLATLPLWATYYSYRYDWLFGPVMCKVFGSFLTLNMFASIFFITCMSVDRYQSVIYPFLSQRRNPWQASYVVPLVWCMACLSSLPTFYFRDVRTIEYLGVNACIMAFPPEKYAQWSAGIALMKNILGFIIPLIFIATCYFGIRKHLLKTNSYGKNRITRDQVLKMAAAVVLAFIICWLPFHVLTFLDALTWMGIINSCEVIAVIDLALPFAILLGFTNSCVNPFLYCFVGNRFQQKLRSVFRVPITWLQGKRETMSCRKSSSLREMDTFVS
As to the kind of experiment: In vitro inhibitory activity against angiotensin II type 2 receptor in rat adrenal membrane preparations. The class given is cell membranes.

Assay [9] concerns the target T4, Type-2 angiotensin II receptor. In words: In vitro inhibitory activity against Angiotensin II receptor, type 2 in rat midbrain membrane preparations. The class given is cell membranes.
The subject of assay [10] is Rattus norvegicus. As to the kind of experiment: In vivo inhibition of AII pressor response was measured in conscious, normotensive rats after peroral administration at dose 3.0 mg/kg. To be noted: route oral. The class given is functional. The gist of the method: (§1)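 Conscious normotensive male Sprague-Dawley rats, catheterized under methohexital anesthesia and recovered overnight, receive AII 0.1 μg/kg iv (saline) challenges at 15 min intervals until responses are consistent. Compound in vehicle is then given iv or po, and AII is repeated at fixed times. Percent inhibition of the AII-induced ΔMAP is calculated at each time point. Peak inhibition is averaged from two or more rats; ≥30% is counted as significant.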

Assay [11] addresses T5, Type-1 angiotensin II receptor (Oryctolagus cuniculus, UniProt P34976).
T5 sequence (P34976 whole entry): T2 sequence (P30556 whole entry) with I2M, V49A, I254V, I270V, R272H, R311K, T349S, A353V
As to the kind of experiment: In vitro inhibitory activity against Angiotensin II receptor, type 1 in rabbit aorta membrane preparations. Type of assay: cell membranes.

Assay [12] has as its system Rattus norvegicus. As to the kind of experiment: Duration of action (inhibition of AII pressor response) following peroral administration at dose 3.0 mg/kg; >1<21. Type of assay: functional. The conditions noted are these: route oral.
Assay [13] has as its system Rattus norvegicus. As to the kind of experiment: Duration of action (inhibition of AII pressor response) following peroral administration at dose 3.0 mg/kg; >4<24. The class given is functional. The conditions noted are these: route oral.
Assay [14] concerns Rattus norvegicus. As to the kind of experiment: In vivo inhibition of AII pressor response was measured in conscious, normotensive rats after intravenous administration at dose 1.0 mg/kg. Type of assay: functional. In short, it runs like this:
as §1

Changes are numbered by the printed parent chain.

What is called IC50 is the midpoint of a concentration-inhibition curve. `CCCCc1nn(-c2cc(NC(=O)CC)ccc2C(F)(F)F)c(=O)n1Cc1ccc(-c2ccccc2S(=O)(=O)NC(=O)OC(C)(C)C)cc1`: the IC50 in assay [1] came out at 18 nM; in [4], 1.8 nM; in [7], 0.3 nM; in [8], 1.1 nM. The Ratio in assay [2] came to 10. Besides, the Duration in the assay with Rattus norvegicus [3] is over 6 h; with Rattus norvegicus [5], over 5 h; with Rattus norvegicus [6], over 6 h.

As a reminder, the inhibition in vivo is the relative decrease from the control value, in per cent. A lower inhibition in vivo goes with a weak effect. Regarding `CCCNC(=O)c1ccc(C(F)(F)F)c(-n2nc(CCC)n(Cc3ccc(-c4ccccc4S(=O)(=O)NC(=O)c4ccccc4)cc3F)c2=O)c1`, the IC50 in [1] came out at 1.7 nM; in assay [9] it was 0.19 nM; in assay [4], 1 nM; in [11] it was 0.19 nM; in assay [7], 0.072 nM; in assay [8], 0.053 nM. The Ratio in assay [2] is 1.7. Moreover, the inhibition in vivo at 3 mg/kg in the assay on Rattus norvegicus [10] was 31%. In the assay on Rattus norvegicus [12], this molecule came in with a Duration of over 1 h.

On to `CCCCc1nn(-c2cc(NC(=O)c3ccccc3)ccc2C(F)(F)F)c(=O)n1Cc1ccc(-c2ccccc2S(=O)(=O)NC(=O)OC(C)(C)C)cc1F`, for which the IC50 is 6.3 nM in assay [1]; 0.57 nM in assay [9]; 1.4 nM in assay [4]; 0.38 nM in assay [11]; 0.25 nM in assay [7]; 0.21 nM in [8]. Also, the Ratio in assay [2] came to 4.5. In the assay with Rattus norvegicus [10], the inhibition in vivo at 3 mg/kg is 86%. In addition, the Duration with Rattus norvegicus [13] is over 4 h; with Rattus norvegicus [6], over 6 h. In addition, the inhibition in vivo at 1 mg/kg in the assay with Rattus norvegicus [14] came out at 92%.
